The values that follow come from PubChem BioAssay.

Assay [1] in a line: inhibitors of TNFa-induced NFkB p65 translocation, primary screen, imaging, HUVEC, MLSMR starter and 10KST1 sets (AID 438;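 active = inhibition above 20% together with a positive visual image hit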;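 also: compound added about 3h40 before a 20 min TNFalpha stimulation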;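 as to inhibition: signal is the nuclear over cytoplasmic p65 intensity ratio per well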). Conditions: HUVEC TNFa-induced p65 nuclear translocation; cell count: measured here: nuclei count (cytotoxicity indicator), at 2.08 µM; inhibition: at 2 µM, stronger effect = higher value, 0% TNFa-plus-vehicle, 100% no-TNFa wells.
Assay [2] can be described thus: reduction of polyQ htt aggregates in cells – imaging, exon1htt(103Q)mCFP cells, high-content imaging, primary screen (AID 483;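 active = visual image review flags a hit and inhibition of aggregation exceeds 20%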;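 also: compound exposure lasted 3 days before fixation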;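 as to nuclei count: percent of the per-plate median nuclei count of sample wells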). Conditions: exon1htt(103Q)mCFP cell line, aggregate imaging, at 2 µM; inhibition of aggregation: stronger effect = higher value; nuclei count: measured here: cell count, toxicity.
The nature of assay [3]: endothelial E-selectin expression blockers – imaging, HUVEC, immunofluorescence, MLSMR starter and 10KST1 sets, primary screen (AID 487;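 active = visually confirmed hit in the image check and inhibition above 20%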;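 as to inhibition: signal is fraction of cell area covered by stained E-selectin grains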;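 as to nuclei count: 100% = median nuclei count of all wells on the same plate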). Conditions: HUVEC TNFalpha-induced E-selectin immunofluorescence imaging, at 2 µM; inhibition: stronger effect = higher value; nuclei count: measured here: cell number, toxicity.
In assay [4] the target is Voltage-gated potassium channel subunit beta-2 (Rattus norvegicus) (UniProt P62483). Description: inhibitors of rat Kvbeta2 reductase activity – biochemical, NADPH fluorescence, primary screen (AID 622;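 active = fluorescence slope higher than the sample average by over 3 SD, cut at about -0.22 in these data, passing the limit was not always enough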;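 also: slope of raw intensity against log time taken from 70 to 1610 s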). Conditions: recombinant KvBeta, 4-cyanobenzaldehyde reduction, at 10 µM, stronger effect = higher value.
Assay [5] has the same target. Briefly: enhancers of rat Kvbeta2 NADPH turnover – biochemical, NADPH fluorescence, primary screen (AID 623;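 active = NADPH fluorescence slope more negative than the mean of all samples by about 3 SD, 99.7% confidence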;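 also: fluorescence intensity change per second fitted from 20 to 320 s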). Conditions: Recombinant KvBeta, NADPH fluorescence decrease slope, 10 min; at 10 µM; stronger effect = lower value.
Assay [6] concerns the target Muscarinic acetylcholine receptor M4 (Homo sapiens) (UniProt P08173). Description: M4-linked GIRK flux change, two-sided – cell-based, HEK293 M4/GIRK, thallium flux, BTC-AM, M4 allosteric agonist project, primary screen (AID 625).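 Also: thallium influx through GIRK channels coupled to M4 in HEK293 cells with BTC-AM dye.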 Conditions: at 10 µM, actives lie on both sides. The essentials: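 Material: HEK293 cells with M4 receptor and GIRK channels; Times: cells overnight at 37 °C, BTC-AM loading 1 h, reads 2 min total; Technique: kinetic BTC-AM fluorescence sampled at 1 Hz, 10 s pre-addition baseline; Read-out basis: slope over 15–24 s of trace normalized to starting intensity; Controls: carbachol positive, DMSO negative.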

Assay [7] in a line: blockers of RIG-like receptor reporter activation – cell-based, Sendai virus stimulus, luciferase, 10K MLSCN set, TLR/RLR signaling modifier project, primary screen (AID 602276;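 active = inhibition at or above 50% at 10 µM; inactive = inhibition below 50%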;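 also: firefly luciferase from ISG56 promoter only with Renilla not read in this screen; 0% = Sendai virus plus DMSO and 100% = medium plus DMSO without virus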). Conditions: HEK293 RL24 IRF3 luciferase reporter, at 10 µM, stronger effect = higher value. On the technique in general: Reporter assays use an easily measured gene product as a stand-in for the process of interest.

Assay [8] can be described thus: TLR3 IRF3 reporter activation blockers – cell-based, poly I:C stimulus, luciferase, 10K MLSCN set, primary screen (AID 602277;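 active = inhibition of the reporter signal at or above 50%; inactive = inhibition below 50%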). Conditions: HEK293-TLR3 RL24 IRF3 luciferase reporter, at 10 µM, stronger effect = higher value.

One may read the inhibition as the change of the read-out against control, counted positive when it falls.

Active and inactive are the calls of the source.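 The calls were made as follows, unless noted: active = fluorescence slope after compound addition differing from the mean of all tested samples at 99.7% confidence, mostly higher but some lower; inactive = the rest.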

Chain of Muscarinic acetylcholine receptor M4 (Homo sapiens) (P08173 whole entry, looked up): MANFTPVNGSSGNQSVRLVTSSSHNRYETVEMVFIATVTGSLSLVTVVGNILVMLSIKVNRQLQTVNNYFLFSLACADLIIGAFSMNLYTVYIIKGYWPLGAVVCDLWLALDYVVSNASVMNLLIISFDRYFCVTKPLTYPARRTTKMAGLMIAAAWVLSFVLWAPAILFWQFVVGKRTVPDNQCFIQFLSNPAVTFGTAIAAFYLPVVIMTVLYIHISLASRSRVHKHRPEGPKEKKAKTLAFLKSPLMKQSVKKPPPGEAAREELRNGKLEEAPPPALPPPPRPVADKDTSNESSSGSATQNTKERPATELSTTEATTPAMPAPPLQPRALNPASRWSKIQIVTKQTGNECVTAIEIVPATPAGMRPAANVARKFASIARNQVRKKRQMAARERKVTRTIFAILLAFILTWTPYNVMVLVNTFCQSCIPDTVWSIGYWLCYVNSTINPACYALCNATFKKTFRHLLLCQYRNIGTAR
Chain of Voltage-gated potassium channel subunit beta-2 (Rattus norvegicus) (P62483 whole entry, looked up): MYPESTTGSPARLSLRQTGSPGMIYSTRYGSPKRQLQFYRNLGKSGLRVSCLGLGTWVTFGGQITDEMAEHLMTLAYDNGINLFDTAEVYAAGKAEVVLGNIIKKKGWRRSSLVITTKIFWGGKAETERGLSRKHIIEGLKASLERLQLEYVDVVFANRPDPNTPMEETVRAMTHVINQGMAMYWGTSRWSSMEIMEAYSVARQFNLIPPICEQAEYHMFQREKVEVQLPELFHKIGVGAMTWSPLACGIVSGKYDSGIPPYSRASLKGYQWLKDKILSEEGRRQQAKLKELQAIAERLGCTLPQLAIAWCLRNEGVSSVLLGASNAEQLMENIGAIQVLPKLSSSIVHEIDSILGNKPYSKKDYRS

On to `CCOC(=O)N1CCN(C(=O)c2ccc3c(=O)n(CCc4ccccc4)c(=O)[nH]c3c2)CC1`, for which, in assay [1], the cell count was determined as 784. Further, the inhibition is -7.8% (inactive) in assay [1], -60% (inactive) in assay [3], -16.4% (inactive) in assay [7] and -40% (inactive) in assay [8]. Moreover, the inhibition of aggregation in assay [2] was 5.4% (inactive). Also, the figures for the nuclei count in assay [2] and in assay [3] were 111% and 115%, respectively. Also, the figures for the fluorescence slope in assay [4] and in assay [6] were -0.307 (inactive) and 0.00774 (inactive), respectively. The NADPH fluorescence slope in assay [5] is 4.7e-06 (inactive).

For the compound `O=C(COc1nnc2ccccn12)N1CCN(S(=O)(=O)c2ccccc2)CC1`, the cell count in assay [1] is 691. The inhibition in assay [1] is -3.3% (inactive); in assay [3], -18.1% (inactive); in assay [7], -12.4% (inactive); in assay [8] it was 98.8% (active). Also, in assay [2], the inhibition of aggregation is -29.7% (inactive). The nuclei count in assay [2] worked out at 95.4%; in assay [3], 122%. Also, the figures for the fluorescence slope in assay [4] and in assay [6] were -0.405 (inactive) and 0.00653 (inactive), respectively. Also, in assay [5], the NADPH fluorescence slope was -9.3e-05 (inactive).

`COc1ccccc1NC(=O)N1CCN(c2cccc(C(F)(F)F)c2)CC1`: the cell count in assay [1] amounted to 380. Further, the inhibition in assay [1] was 4.7% (inactive); in assay [3] it was -103% (inactive); in assay [7], -10.2% (inactive); in assay [8] it was -42% (inactive). The inhibition of aggregation in assay [2] is 12.5% (inactive). Moreover, the nuclei count in assay [2] is 107%; in assay [3], 118%. For the same compound, the fluorescence slope is -0.27 (inactive) in assay [4] and 0.00535 (inactive) in assay [6]. Besides, in assay [5], the NADPH fluorescence slope is -2.7e-05 (inactive).

Consider `COC(=O)c1[nH]c2cc(OC)ccc2c1NC(=O)CN1CCOCC1`, for which the cell count in assay [1] came to 346. Also, the inhibition in assay [1] is 1.4% (inactive); in assay [3], -117% (inactive); in assay [7], 13.1% (inactive); in assay [8] it was 7.58% (inactive). Besides, the inhibition of aggregation in assay [2] was -17.1% (inactive). In addition, the nuclei count turned out to be 105% in assay [2] and 117% in assay [3]. For the same compound, the fluorescence slope in assay [4] is -0.535 (inactive); in assay [6], 0.00517 (inactive). Also, in assay [5], the NADPH fluorescence slope is -1.7e-05 (inactive).

With `COC(=O)CCc1c(C)c(C#N)c2nc3ccccc3n2c1N1CCCC1`, the cell count in assay [1] was 490. For the same compound, the inhibition was -2.7% (inactive) in assay [1], -103% (inactive) in assay [3], 15% (inactive) in assay [7] and -5.51% (inactive) in assay [8]. In addition, the inhibition of aggregation in assay [2] was 9.1% (inactive). Moreover, the values for the nuclei count in assay [2] and in assay [3] were 103% and 159%, respectively. The values for the fluorescence slope in assay [4] and in assay [6] were -0.0763 (active) and 0.00578 (inactive), respectively. In assay [5], the NADPH fluorescence slope is -4e-06 (inactive).

For the compound `COc1cc(S(=O)(=O)N2CCOCC2)ccc1NC(=O)COC(=O)c1ccccn1`, the cell count in assay [1] amounted to 621. Besides, the inhibition is 11.9% (inactive) in assay [1], -45.4% (inactive) in assay [3], 11.7% (inactive) in assay [7] and 20.5% (inactive) in assay [8]. In addition, the inhibition of aggregation in assay [2] was -7.1% (inactive). In addition, the nuclei count in assay [2] is 126%; in assay [3] it was 101%. Further, the fluorescence slope is -0.542 (inactive) in assay [4] and 0.00554 (inactive) in assay [6]. The NADPH fluorescence slope in assay [5] is -2.5e-05 (inactive).

`CCOc1ccc(NC(=O)c2ccncc2)cc1`: the cell count in assay [1] is 631. The inhibition in assay [1] was 3.6% (inactive); in assay [3] it was -122% (inactive); in assay [7], -5.38% (inactive); in assay [8], -19.1% (inactive). In assay [2], the inhibition of aggregation was 8.2% (inactive). Further, the nuclei count in assay [2] was found to be 98.3%; in assay [3] it was 106%. For the same compound, the values for the fluorescence slope in assay [4] and in assay [6] were -0.466 (inactive) and 0.0047 (inactive), respectively. The NADPH fluorescence slope in assay [5] was -4.7e-05 (inactive).

On to `OCCn1c(CSc2nnc(-c3ccco3)n2-c2ccccc2)nc2ccc(Cl)cc21`, for which the cell count in assay [1] was 724. Further, the inhibition in assay [1] is 10.5% (inactive); in assay [3] it was 14.6% (inactive); in assay [7], 9.6% (inactive); in assay [8], 24.7% (inactive). In assay [2], the inhibition of aggregation is 6.6% (inactive). The nuclei count stood at 78.4% in assay [2] and 90.8% in assay [3]. The fluorescence slope in assay [4] was -0.574 (inactive); in assay [6], 0.00847 (inactive). In addition, in assay [5], the NADPH fluorescence slope is -3.2e-05 (inactive).

On to `Cc1c(NC(=O)CN2c3cccc4cccc(c34)S2(=O)=O)c(=O)n(-c2ccccc2)n1C`, for which, in assay [1], the cell count stood at 721. Also, the inhibition in assay [1] was -7.1% (inactive); in assay [3] it was -119% (inactive); in assay [7] it was 8.89% (inactive); in assay [8], 15.5% (inactive). Further, in assay [2], the inhibition of aggregation was 1.4% (inactive). Also, the nuclei count in assay [2] worked out at 103%; in assay [3], 141%. For the same compound, the fluorescence slope is -0.442 (inactive) in assay [4] and 0.00478 (inactive) in assay [6]. Also, the NADPH fluorescence slope in assay [5] is -2.5e-05 (inactive).

As to `COc1ccc(OC)c(S(=O)(=O)NCCO)c1`, in assay [1], the cell count stood at 217. For the same compound, the inhibition in assay [1] was -7.9% (inactive); in assay [3] it was 33.4% (inactive); in assay [7] it was 16% (inactive); in assay [8], 24.6% (inactive). Also, the inhibition of aggregation in assay [2] is 11% (inactive). The nuclei count in assay [2] worked out at 112%; in assay [3], 102%. Also, the results for the fluorescence slope in assay [4] and in assay [6] were -0.567 (inactive) and 0.00652 (inactive), respectively. Also, in assay [5], the NADPH fluorescence slope was -2.1e-05 (inactive).

`O=C(O)CCc1ccc(-c2cccs2)n1CCC(=O)O`: the cell count in assay [1] is 828. The inhibition is -2.7% (inactive) in assay [1], -43% (inactive) in assay [3], 14.7% (inactive) in assay [7] and 20.5% (inactive) in assay [8]. Further, the inhibition of aggregation in assay [2] is -3.1% (inactive). The nuclei count in assay [2] amounted to 95.6%; in assay [3] it was 116%. Further, the figures for the fluorescence slope in assay [4] and in assay [6] were -0.55 (inactive) and 0.00465 (inactive), respectively. Moreover, the NADPH fluorescence slope in assay [5] was -5.2e-05 (inactive).

As for `CCOC(=O)CSc1nnc(-c2ccc(S(=O)(=O)N3CCOCC3)cc2)n1-c1ccccc1`, in assay [1], the cell count amounted to 193. In addition, the inhibition is -21.3% (inactive) in assay [1], -19.3% (inactive) in assay [3], 10.2% (inactive) in assay [7] and 17.7% (inactive) in assay [8]. For the same compound, in assay [2], the inhibition of aggregation is -7.9% (inactive). For the same compound, the results for the nuclei count in assay [2] and in assay [3] were 88.6% and 94.3%, respectively. The results for the fluorescence slope in assay [4] and in assay [6] were -0.486 (inactive) and 0.00502 (inactive), respectively. In addition, the NADPH fluorescence slope in assay [5] is -3.1e-05 (inactive).
